Test [1] addresses T1, Toll-like receptor 9 (Mus musculus) (UniProt Q9EQU3).
T1 sequence (whole entry): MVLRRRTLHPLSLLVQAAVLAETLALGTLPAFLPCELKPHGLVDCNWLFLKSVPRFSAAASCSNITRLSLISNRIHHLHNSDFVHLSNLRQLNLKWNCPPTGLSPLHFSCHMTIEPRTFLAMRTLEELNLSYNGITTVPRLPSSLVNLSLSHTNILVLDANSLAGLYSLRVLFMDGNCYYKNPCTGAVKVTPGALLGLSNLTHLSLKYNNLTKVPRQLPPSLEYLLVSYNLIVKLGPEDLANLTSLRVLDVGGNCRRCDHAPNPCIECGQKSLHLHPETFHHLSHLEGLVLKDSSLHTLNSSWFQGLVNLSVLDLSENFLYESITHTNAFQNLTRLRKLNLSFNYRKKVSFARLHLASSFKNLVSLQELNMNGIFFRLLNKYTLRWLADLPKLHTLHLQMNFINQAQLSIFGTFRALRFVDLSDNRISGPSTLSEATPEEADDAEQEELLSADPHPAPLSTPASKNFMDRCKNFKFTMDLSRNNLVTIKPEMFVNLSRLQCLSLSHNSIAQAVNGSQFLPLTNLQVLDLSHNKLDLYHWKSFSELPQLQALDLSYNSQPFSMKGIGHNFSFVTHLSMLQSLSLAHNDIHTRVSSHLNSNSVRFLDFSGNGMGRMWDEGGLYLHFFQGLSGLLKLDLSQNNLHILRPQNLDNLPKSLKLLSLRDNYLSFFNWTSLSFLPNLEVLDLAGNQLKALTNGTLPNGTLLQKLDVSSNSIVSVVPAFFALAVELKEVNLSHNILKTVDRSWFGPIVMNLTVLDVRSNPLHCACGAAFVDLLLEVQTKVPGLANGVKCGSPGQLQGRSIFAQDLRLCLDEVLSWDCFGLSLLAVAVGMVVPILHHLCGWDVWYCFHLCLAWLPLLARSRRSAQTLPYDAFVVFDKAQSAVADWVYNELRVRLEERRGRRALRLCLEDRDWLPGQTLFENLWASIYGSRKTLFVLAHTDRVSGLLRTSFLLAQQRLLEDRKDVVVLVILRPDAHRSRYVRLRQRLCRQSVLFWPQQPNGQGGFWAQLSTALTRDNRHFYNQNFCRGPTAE
Put plainly: Induction of TLR9-mediated IL6 production in C57BL/6 mouse spleen cells after 24 hrs by ELISA. Format: cell-based. An outline of the steps: (§1)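 C57BL/6 mouse spleen cells were cultured with agonists at 0.1, 0.3, 1, 3 and 10 μg/mL for 24 h. Secreted IL-12 and IL-6 in the supernatants were measured by ELISA. Values are averages of triplicate wells from one representative of at least two independent experiments.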
In general terms: In an ELISA, binding on a coated surface is turned into a signal by an enzyme label.

Test [2] has as its target T2, Toll-like receptor 9 (Homo sapiens) (UniProt Q9NR96).
T2 sequence (whole entry): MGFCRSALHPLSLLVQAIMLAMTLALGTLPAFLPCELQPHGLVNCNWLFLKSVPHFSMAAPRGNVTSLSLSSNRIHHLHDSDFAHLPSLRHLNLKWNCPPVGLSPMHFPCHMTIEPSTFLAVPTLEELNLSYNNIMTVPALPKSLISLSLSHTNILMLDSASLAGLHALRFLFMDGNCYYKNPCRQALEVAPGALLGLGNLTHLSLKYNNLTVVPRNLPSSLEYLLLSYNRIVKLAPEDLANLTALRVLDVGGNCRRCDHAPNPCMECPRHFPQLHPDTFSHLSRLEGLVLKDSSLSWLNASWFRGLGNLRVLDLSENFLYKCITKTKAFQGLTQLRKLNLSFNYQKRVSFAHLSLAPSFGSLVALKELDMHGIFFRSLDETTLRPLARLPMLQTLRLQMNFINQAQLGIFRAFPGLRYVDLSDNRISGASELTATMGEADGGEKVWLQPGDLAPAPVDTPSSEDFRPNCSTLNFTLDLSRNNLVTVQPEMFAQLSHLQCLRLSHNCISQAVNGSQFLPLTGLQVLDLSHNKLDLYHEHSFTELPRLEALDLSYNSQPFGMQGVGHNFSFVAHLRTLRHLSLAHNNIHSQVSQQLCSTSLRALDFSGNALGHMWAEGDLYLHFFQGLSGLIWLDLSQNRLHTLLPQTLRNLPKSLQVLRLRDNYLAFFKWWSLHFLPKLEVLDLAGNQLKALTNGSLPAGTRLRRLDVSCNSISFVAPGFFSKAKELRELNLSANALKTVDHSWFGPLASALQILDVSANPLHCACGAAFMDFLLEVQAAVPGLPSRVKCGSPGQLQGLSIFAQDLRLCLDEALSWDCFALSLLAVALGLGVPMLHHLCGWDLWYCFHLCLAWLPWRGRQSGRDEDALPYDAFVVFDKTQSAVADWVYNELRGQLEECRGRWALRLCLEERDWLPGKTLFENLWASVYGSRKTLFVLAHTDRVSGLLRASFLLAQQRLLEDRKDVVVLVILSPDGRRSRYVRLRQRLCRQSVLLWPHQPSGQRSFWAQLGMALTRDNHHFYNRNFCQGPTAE
Description: Induction of TLR9-mediated immune stimulation in human PBMC assessed as IP10 production at 10 ug/ml after 24 hrs by luminex multiplex assay (RVb = 0.00 ng/ml).

Test [3] addresses T2, Toll-like receptor 9 (Homo sapiens). Description: Induction of TLR9-mediated immune stimulation in human PBMC assessed as MIP1beta production at 2 ug/ml after 24 hrs by luminex multiplex assay (RVb = 0.03 +/- 0.02 ng/ml).
Test [4] shares this target. Description: Induction of TLR9-mediated immune stimulation in human PBMC assessed as IL12 production at 2 ug/ml after 24 hrs by luminex multiplex assay (RVb = 0.00 ng/ml).
Test [5] shares this target. Put plainly: Induction of TLR9-mediated immune stimulation in human PBMC assessed as RANTES production at 2 ug/ml after 24 hrs by luminex multiplex assay (RVb = 0.05 +/- 0.04 ng/ml).
Test [6] shares this target. Put plainly: Induction of TLR9-mediated immune stimulation in human PBMC assessed as RANTES production at 10 ug/ml after 24 hrs by luminex multiplex assay (RVb = 0.05 +/- 0.04 ng/ml).
The target of test [7] is T1, Toll-like receptor 9 (Mus musculus). Description: Induction of TLR9-mediated IL12 production in C57BL/6 mouse spleen cells after 24 hrs by ELISA. Format: cell-based. In a few lines: as §1
The target in test [8] is T2, Toll-like receptor 9 (Homo sapiens). Put plainly: Induction of TLR9-mediated immune stimulation in human PBMC assessed as MIP1alpha production at 10 ug/ml after 24 hrs by luminex multiplex assay (RVb = 0.01 ng/ml).
In test [9] the target is T1, Toll-like receptor 9 (Mus musculus). Put plainly: Activation of mouse TLR9 expressed in HEK293 cells assessed as induction of NF-kappaB activity at 1 to 10 ug/ml after 18 hrs by SEAP assay. It is filed as cell-based. In a few lines:
(§2)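 HEK293 cells stably expressing mouse TLR9 were grown in DMEM with 10% heat-inactivated FBS. At 80% confluence they were transiently transfected with a SEAP reporter plasmid (100 ng/well, lipofectamine) for 6 h. Medium was then replaced and agonists were added for 18 h. Supernatant SEAP was read with QuantiBlue substrate at 620-645 nm. Results are expressed as fold NF-κB activity over PBS control.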

Test [10] shares this target. Put plainly: Activation of mouse TLR9 expressed in HEK293 cells assessed as induction of NF-kappaB activity after 18 hrs by SEAP assay. Format: cell-based. In a few lines: as §2

The source made the active and inactive calls. The rule behind the calls is not given here.

On to `Cc1cn([C@H]2C[C@H](OCC(O)COP(=O)(S)O[C@H]3C[C@H](n4cc(C)c(=O)[nH]c4=O)O[C@@H]3COP(=O)(S)O[C@H]3[C@@H](O)[C@H](n4ccc(N)nc4=O)O[C@@H]3COP(=O)(S)O[C@H]3[C@@H](O)[C@H](n4cnc5c(N)ncnc54)O[C@@H]3COP(=O)(S)O[C@H]3[C@@H](O)[C@H](n4cnc5c(N)ncnc54)O[C@@H]3COP(=O)(S)O[C@H]3[C@@H](O)[C@H](n4ccc(N)nc4=O)O[C@@H]3COP(=O)(S)O[C@H]3[C@@H](O)[C@H](n4ccc(N)nc4=O)O[C@@H]3COP(=O)(S)O[C@H]3[C@@H](O)[C@H](n4cnc5c(N)ncnc54)O[C@@H]3COP(=O)(S)O[C@H]3[C@@H](O)[C@H](n4ccc(N)nc4=O)O[C@@H]3COP(=O)(S)O[C@H]3[C@@H](O)[C@H](n4cnc5c(N)ncnc54)O[C@@H]3COP(=O)(S)O[C@H]3[C@@H](O)[C@H](n4ccc(N)nc4=O)O[C@@H]3COP(=O)(S)O[C@H]3[C@@H](O)[C@H](n4cnc5c(N)ncnc54)O[C@@H]3CO)[C@@H](COP(=O)(S)O[C@H]3[C@@H](O)[C@H](n4ccc(N)nc4=O)O[C@@H]3COP(=O)(S)O[C@H]3[C@@H](O)[C@H](n4cnc5c(N)ncnc54)O[C@@H]3COP(=O)(S)O[C@H]3[C@@H](O)[C@H](n4cnc5c(N)ncnc54)O[C@@H]3COP(=O)(S)O[C@H]3[C@@H](O)[C@H](n4ccc(N)nc4=O)O[C@@H]3COP(=O)(S)O[C@H]3[C@@H](O)[C@H](n4ccc(N)nc4=O)O[C@@H]3COP(=O)(S)O[C@H]3[C@@H](O)[C@H](n4cnc5c(N)ncnc54)O[C@@H]3COP(=O)(S)O[C@H]3[C@@H](O)[C@H](n4ccc(N)nc4=O)O[C@@H]3COP(=O)(S)O[C@H]3[C@@H](O)[C@H](n4cnc5c(N)ncnc54)O[C@@H]3COP(=O)(S)O[C@H]3[C@@H](O)[C@H](n4ccc(N)nc4=O)O[C@@H]3COP(=O)(S)O[C@H]3[C@@H](O)[C@H](n4cnc5c(N)ncnc54)O[C@@H]3CO)O2)c(=O)[nH]c1=O` (stereo partly drawn), for which the Activity result was “Dose-dependent effect” in test [1]; 0.02 ng/mL in test [2]; 0.07 ng/mL in test [3]; 0.03 ng/mL in test [4]; 0.16 ng/mL in [5]; 0.52 ng/mL in [6]. The Activity result was “Dose-dependent effect” in test [7] and 0.07 ng/mL in [8]. The outcome in [9] was Active.
For `Cc1cn([C@H]2C[C@H](O[C@@H]3C[C@@H](O)C[C@@H](OP(=O)(S)O[C@H]4C[C@H](n5cc(C)c(=O)[nH]c5=O)O[C@@H]4COP(=O)(S)O[C@H]4[C@@H](O)[C@H](n5ccc(N)nc5=O)O[C@@H]4COP(=O)(S)O[C@H]4C[C@H](n5cc(C)c(=O)[nH]c5=O)O[C@@H]4COP(=O)(S)O[C@H]4C[C@H](n5cc(C)c(=O)[nH]c5=O)O[C@@H]4COP(=O)(S)O[C@H]4C[C@H](n5ccc6c(=O)[nH]c(N)nc65)O[C@@H]4COP(=O)(S)O[C@H]4[C@@H](O)[C@H](n5ccc(N)nc5=O)O[C@@H]4COP(=O)(S)O[C@H]4C[C@H](n5cc(C)c(=O)[nH]c5=O)O[C@@H]4COP(=O)(S)O[C@H]4[C@@H](O)[C@H](n5cnc6c(=O)[nH]c(N)nc65)O[C@@H]4COP(=O)(S)O[C@H]4C[C@H](n5cc(C)c(=O)[nH]c5=O)O[C@@H]4COP(=O)(S)O[C@H]4[C@@H](O)[C@H](n5ccc(N)nc5=O)O[C@@H]4COP(=O)(S)O[C@H]4C[C@H](n5cc(C)c(=O)[nH]c5=O)O[C@@H]4CO)C3)[C@@H](COP(=O)(S)O[C@H]3[C@@H](O)[C@H](n4ccc(N)nc4=O)O[C@@H]3COP(=O)(S)O[C@H]3C[C@H](n4cc(C)c(=O)[nH]c4=O)O[C@@H]3COP(=O)(S)O[C@H]3C[C@H](n4cc(C)c(=O)[nH]c4=O)O[C@@H]3COP(=O)(S)O[C@H]3C[C@H](n4ccc5c(=O)[nH]c(N)nc54)O[C@@H]3COP(=O)(S)O[C@H]3[C@@H](O)[C@H](n4ccc(N)nc4=O)O[C@@H]3COP(=O)(S)O[C@H]3C[C@H](n4cc(C)c(=O)[nH]c4=O)O[C@@H]3COP(=O)(S)O[C@H]3[C@@H](O)[C@H](n4cnc5c(=O)[nH]c(N)nc54)O[C@@H]3COP(=O)(S)O[C@H]3C[C@H](n4cc(C)c(=O)[nH]c4=O)O[C@@H]3COP(=O)(S)O[C@H]3[C@@H](O)[C@H](n4ccc(N)nc4=O)O[C@@H]3COP(=O)(S)O[C@H]3C[C@H](n4cc(C)c(=O)[nH]c4=O)O[C@@H]3CO)O2)c(=O)[nH]c1=O` (stereo partly drawn), the Activity result is “Dose-dependent effect” in [1]; 0.03 ng/mL in test [2]; 0.12 ng/mL in [3]; 0.12 ng/mL in [4]; “Dose-dependent effect” in test [10]; 0.5 ng/mL in test [5]. In addition, the Activity in test [6] is 2.26 ng/mL; in test [7], “Dose-dependent effect”; in [8], 0.76 ng/mL.

Source of the values: ChEMBL document CHEMBL1157912, “Impact of nature and length of linker incorporated in agonists on toll-like receptor 9-mediated immune responses” (J Med Chem, 2010).
